Screens: PubChem, several laboratories
Only a selection was taken, and hits are over-represented in it overall.
L major viab: Leishmania major promastigote growth inhibition, primary screen; Leishmania major promastigotes, resazurin fluorescence viability; inhibition, % at 10 µM; hit rate 9% among 200,000; AID 1063, 2008; in the data active means inhibition above about 50%;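 further: promastigotes grown with compound for 44 hours at 28 °C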
T cruzi repl: inhibitors of intracellular T. cruzi growth, primary screen, luminescence, NIH3T3 host cells | T. cruzi beta-gal in NIH3T3, 90 h | inhibition, % (test concentration not listed) | hit rate 1.4% among 300,000 | AID 1885, 2009;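 active means mean inhibition across valid replicates above about 55%, limit read from the data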;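 further: signal also drops with host cell toxicity which is not excluded here; higher percent means less beta-gal luminescence so fewer parasites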
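System: Mouse NIH/3T3 fibroblasts infected with β-gal-expressing T. cruzi Tulahuen C4 | Quantity: NIH/3T3 cells, 5,000 per well | Reagent: 5000 reporter trypomastigotes per well | Dosing: Compound pinned at 50 nL/well, DMSO | Schedule: 3 h host attachment, then at least 90 h co-culture | Detection: GalScreen luminescence, 60 min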
Dynein transport: inhibitors of GR-EGFP nuclear translocation, primary screen, dynein cargo transport inhibitor project, imaging, high-content, 3617.4 mouse cells; test concentration mostly 20 µM; stimulated with dexamethasone, 1 µM; hits give low values; AID 1381, 2008; z-score, hits read low; hit rate 0.47% among 220,000;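 active means plate z-score of nuclear minus cytoplasmic receptor signal below a set negative limit, without overly bright fluorescence or cell loss, cut at about -3.5 in these data, passing the limit was not always enough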;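 further: z-score of nuclear minus cytoplasmic ring GR-EGFP intensity difference per well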
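Buffer or medium: tetracycline-free induction medium containing charcoal-stripped FBS / Reagent: dexamethasone agonist, 1.0 µM final, for 30 min / Technique: automated 10x imaging of fixed Hoechst-stained cells / Times: induction 48 h, compound 1 h, agonist 30 min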
UPR XBP1 act: activators of adaptive XBP1 UPR arm, primary screen, cell-based, CHO-XBP1 luciferase reporter, luminescence, uHTS; activation, % at 20 µM; hit rate 0.33% among 330,000; AID 463104, 2010; IRE1-XBP1 UPR activation; percent of tunicamycin response, DMSO as zero;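 active means versus positive control, 20 µM dose yields 30% or more activation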
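Material: CHO cell line with stable XBP1 luciferase reporter; schedule: 16-18 h cell attachment at 37 °C, then 6 h compound exposure; signal: glow luminescence from Steady-Glo reagent; medium: serum-containing F12 medium, 10% FBS; benchmarks: tunicamycin 10 µg/mL and vehicle-only wells; read-out: percent activation relative to tunicamycin reference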
CHOP inh: inhibitors of CHOP promoter induction, primary screen, cell-based, unfolded protein response, luciferase reporter. CHO-K1 CHOP-promoter luciferase, tunicamycin-induced, 15-18 h. inhibition, % at 10 µM. hit rate 3.8% among 220,000. AID 2732, 2010;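 active means compounds that reduced the stress-induced luciferase reporter signal by more than about 70% of percent inhibition, limit read from the data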
UPR CHOP act: activators of apoptotic CHOP UPR arm, primary screen, cell-based, CHO-CHOP luciferase reporter, luminescence, uHTS. hit rate 0.34% among 330,000. UPR activation; percent of tunicamycin response over DMSO baseline. activation, % at 10 µM;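 active means at 10 µM dose, activation of 40% or more, normalized to positive control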
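Assay system: CHO-CHOP cells, stable luciferase reporter of PERK-eIF2a-CHOP signalling / Buffer or medium: F12 plus 10% serum / Compound dosing: one dose, 10 µM in 0.5% DMSO / Times: 6 h compound treatment, 37 °C / Technique: luciferase luminescence / Read-out: % reporter activation, DMSO baseline versus tunicamycin full activation / Benchmarks: tunicamycin and DMSO controls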
Numbers stand for hits; n = inactive; x = no result given.

SMILES | L major viab | T cruzi repl | Dynein transport | UPR XBP1 act | CHOP inh | UPR CHOP act
CN(C)S(=O)(=O)c1ccc(C(=O)NN2C(=O)NC3(CCCCC3)C2=O)cc1 | x | x | x | n | x | n
CC(=O)N1c2ccccc2C(C)(c2ccccc2)CC1(C)C (configuration not stated) | n | n | n | n | n | n
CN(CC(=O)NCC(=O)Nc1ccc(F)c(F)c1F)C1CCS(=O)(=O)C1 (configuration not stated) | x | x | x | n | x | n
CCc1nc(N2CCN(C(=O)CCl)CC2)c2c3c(sc2n1)CC(C)CC3 (configuration not stated) | x | n | x | n | x | n
Cc1ccc(NCC(=O)c2ccc(C)cc2)cc1 | x | 56 | x | n | x | n
CC(=O)N(CCCc1ccc(C(C)(C)C)cc1)CCCN(C)C | 99 | 73 | n | n | n | n
Cc1onc(-c2ccccc2Cl)c1C(=O)N/N=C(\N)COc1ccc(Cl)cc1 | 84 | n | n | n | n | n
CCCCC(CC)C1OCC(CN2CCCCC2)O1 (configuration not stated) | x | n | n | n | n | n
Cc1cc2nc(N=C(N)N)nc(C)c2cc1C | 100 | x | n | x | n | x
Cc1ccccc1NC(=O)/C=C/c1cccs1 | n | n | n | n | n | n
Cc1ccc(CSc2nnc(-c3ccc4c(c3)OCO4)o2)cc1 | n | n | n | n | n | n
O=C(CCCn1c(=O)oc2ccccc21)NC1CCCCCC1 | n | n | n | n | n | n
COc1ccc(-c2cc(C(=O)O)c3c(C)nn(-c4ccccn4)c3n2)cc1 | n | n | n | n | n | n
CCOC(=O)C1(CCc2ccccc2)CCN(Cc2ccc(OC)cc2)CC1 | 85 | n | n | n | n | n
CC(=O)Nc1ccc(/C(C)=N/Nc2nc(N3CCOCC3)nc(N3CCOCC3)n2)cc1 | n | n | n | n | n | n
Cc1ccccc1C(=O)NCC(=O)OC(C)C(=O)NCc1ccco1 (configuration not stated) | x | n | x | n | x | n
CCCCCc1ccc(-c2ccc(=O)[nH]n2)cc1 | n | n | n | n | 92.8 | n
COc1ccc(NC(=O)Cn2ncc(Cl)c(Cl)c2=O)cc1S(=O)(=O)N1CCOCC1 | 86.5 | n | n | x | n | x
CC(C)(C)CC(C)(C)NC(=O)Nc1cccc([N+](=O)[O-])c1 | n | n | n | n | 79.8 | n
COc1cc(C(=O)Nc2ccc(NC(=O)c3ccccc3Cl)nc2)cc(OC)c1OC | x | n | x | n | x | n
Cc1ccc2cc(C=C(C#N)C#N)c(N3CCCCC3)nc2c1 | 99 | n | n | n | n | n
Cc1ccc(NS(=O)(=O)c2cc(OCC(N)=O)c(C)cc2Cl)cc1 | 79 | n | n | n | n | n
CCCC(c1nnnn1CC(=O)OCC)N(Cc1cc2c(C)cc(C)cc2[nH]c1=O)C1CCCC1 (configuration not stated) | 55 | n | n | n | n | n
Cc1cc(Cl)c2oc(C(=O)N3CCCCC3CCN3CCCC3=O)c(C)c2c1 (configuration not stated) | x | n | x | n | x | n
Cc1ccc2[nH]c3c(NCCN4CCOCC4)ncnc3c2c1 | n | n | n | n | n | n
SMILES | L major viab | T cruzi repl | Dynein transport | UPR XBP1 act | CHOP inh | UPR CHOP act
CCCCNC(=S)NNC(=O)c1cc(-c2ccncc2)nc2ccccc12 | x | n | x | n | x | n
CCC(C)c1ccc(OCC(=O)Nc2ccc3c(c2)C(=O)NC3=O)cc1 (configuration not stated) | x | n | x | n | x | n
Cc1cccc2cc(CN(Cc3cccnc3)C(=O)c3ccccc3F)c(Cl)nc12 | 97 | 61 | n | n | n | n
CCN(CC)c1nc(Nc2ccccc2)nc(Oc2ccc(=O)n(C)n2)n1 | n | n | n | n | 71.3 | n
COc1ccc(C(=O)/C=C/C(=O)N(Cc2ccc3c(c2)OCO3)C(C(=O)NC2CCCCC2)c2ccncc2)c(O)c1 (configuration not stated) | 55 | n | n | n | n | n
CC(=O)Nc1cccc(CP(=O)(c2ccccc2)c2ccccc2)c1 | x | n | n | n | n | n
CCOc1ccc(NC(=O)N2CCC(c3nc4ccccc4[nH]3)CC2)cc1 | n | n | n | n | n | n
CCOc1ccc(C(=O)NCC(=O)OCc2nnc(-c3ccccc3)o2)cc1OCC | x | x | x | n | x | n
CCN(CC)CCCNC(=O)c1cc(-c2ccc(Cl)c(Cl)c2)on1 | 99.3 | n | n | n | n | n
CC(=O)Oc1ccc(CC(C(=O)O)N2C(=O)c3ccccc3C2=O)cc1 (configuration not stated) | x | n | x | n | x | n
CCOc1ccc(S(=O)(=O)Nc2ccc(C(=O)NCC(c3ccco3)N3CCCCC3)cc2)cc1 (configuration not stated) | x | n | x | n | x | n
O=C1CC(N2CCC(c3nc4ccccc4o3)CC2)C(=O)N1c1ccc(Cl)c(C(F)(F)F)c1 (configuration not stated) | n | n | n | n | 86.3 | n
O=C1CC(c2ccccc2)CC(O)=C1C=NCCN1CCNCC1 (configuration not stated) | n | n | n | n | 94.8 | n
O=C(CNc1cccc(S(=O)(=O)N2CCCC2)c1)Nc1cccc(C(F)(F)F)c1 | x | x | x | n | x | n
Cc1ccc(OC(=O)c2ccc(Br)o2)cc1 | n | n | n | n | n | n
Cc1ccc(CCC2C3=C(CCCC3=O)OC3=C2C(=O)CCC3)cc1 | n | n | n | n | n | n
N=c1n(CC(=O)c2ccc([N+](=O)[O-])cc2)c2ccccc2n1Cc1ccccc1Cl | 101 | x | n | x | n | x
CC(C)(O)[C@@H]1CC[C@@](C)(C2CC[C@]3(C)C2[C@H](O)CC2[C@@]4(C)CC[C@H](O)C(C)(C)C4[C@@H](O[C@H]4O[C@@H](CO)[C@H](O)[C@@H](O)[C@@H]4O[C@@H]4O[C@H](CO)[C@@H](O)[C@H](O)[C@H]4O)C[C@]23C)O1 (stereo in doubt) | x | x | x | n | x | n
Cc1ccc(-c2cnc(NCc3cc4c(cc3[N+](=O)[O-])OCO4)n2C)cc1C | 95 | n | n | n | n | n
CCN(N=Nc1cccc([N+](=O)[O-])c1)c1cccc([N+](=O)[O-])c1 | n | n | n | n | n | n
CC(C)Oc1cccc(C(=O)C2CCCN(Cc3cnc(N4CCOCC4)s3)C2)c1 (configuration not stated) | n | 59 | n | n | n | n
O=C(Cn1cnc2c(cnn2-c2ccccc2)c1=O)N1CCOCC1 | n | x | n | n | n | n
